Assay results: ChEMBL document CHEMBL1145787, “Synthesis and structure-activity relationship of N-substituted 4-arylsulfonylpiperidine-4-hydroxamic acids as novel, orally active matrix metalloproteinase inhibitors for the treatment of osteoarthritis” (J Med Chem, 2003)

Experiments:
[1] = In vivo inhibitory activity against Matrix metalloprotease enzyme by dialysis implant assay, value is relative to activity of CGS-27023 (68+/-5) at 25 mg/kg. po; assay type: functional
[2] = molecular target: T1, Disintegrin and metalloproteinase domain-containing protein 17 (Homo sapiens, UniProt P78536); experiment: Inhibition of Tumor necrosis factor alpha converting enzyme (TACE) at 10 uM
How it was run: (§1)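 Dose–response curves were not generated when inhibition was below 60% at 10 μM.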

[3] = molecular target: Matrix metalloproteinase-9 (Homo sapiens, UniProt P14780); experiment: In vitro inhibitory activity against matrix metalloprotease-9.
[4] = In vivo inhibitory activity against Matrix metalloprotease enzyme by dialysis implant assay, value is relative to activity of CGS-27023 (35+/-4) at 25 mg/kg. po; assay type: functional
[5] = molecular target: T1, Disintegrin and metalloproteinase domain-containing protein 17; experiment: In vitro inhibitory activity against tumor necrosis factor alpha converting enzyme (TACE).
[6] = molecular target: T2, Interstitial collagenase (Homo sapiens, UniProt P03956); experiment: In vitro inhibitory activity against matrix metalloprotease-1
T2 sequence (P03956 whole entry): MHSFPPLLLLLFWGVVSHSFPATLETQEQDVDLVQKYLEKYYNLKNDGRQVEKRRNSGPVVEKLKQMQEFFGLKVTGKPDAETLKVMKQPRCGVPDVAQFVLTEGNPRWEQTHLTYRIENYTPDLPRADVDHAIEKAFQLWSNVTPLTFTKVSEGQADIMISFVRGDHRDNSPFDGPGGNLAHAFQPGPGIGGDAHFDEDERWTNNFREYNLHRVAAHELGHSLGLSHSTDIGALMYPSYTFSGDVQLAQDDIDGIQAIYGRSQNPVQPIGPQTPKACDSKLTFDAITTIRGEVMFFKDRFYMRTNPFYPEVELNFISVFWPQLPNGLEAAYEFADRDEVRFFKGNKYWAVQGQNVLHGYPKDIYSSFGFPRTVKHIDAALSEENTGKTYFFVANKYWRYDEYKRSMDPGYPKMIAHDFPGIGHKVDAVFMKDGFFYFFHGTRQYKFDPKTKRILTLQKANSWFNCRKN

[7] = molecular target: T3, Interstitial collagenase (Homo sapiens) (UniProt P03956); experiment: Inhibition of Matrix metalloprotease-1 at 10 uM; how it was run: as §1
T3 sequence (whole entry): T2 sequence (P03956 whole entry)

[8] = In vivo inhibitory activity against Matrix metalloprotease enzyme by dialysis implant assay, value is relative to activity of CGS-27023 (58+/-2) at 25 mg/kg. po; assay type: functional
[9] = molecular target: Collagenase 3 (Homo sapiens, UniProt P45452)
[10] = In vivo inhibitory activity against Matrix metalloprotease enzyme by dialysis implant assay, value is relative to activity of CGS-27023 (76+/-2) at 25 mg/kg. po; assay type: functional
[11] = In vivo inhibitory activity against Matrix metalloprotease enzyme by dialysis implant assay, value is relative to activity of CGS-27023 (54+/-2) at 25 mg/kg. po; assay type: functional
[12] = In vivo inhibition of Matrix metalloprotease enzyme by Sponge-wrapped cartilage assay, value is relative to activity of CGS-27023 (25+/-4) at 25 mg/kg. po. bid; assay type: functional
[13] = In vivo inhibitory activity against Matrix metalloprotease enzyme by dialysis implant assay, value is relative to activity of CGS-27023 (69+/-2) at 25 mg/kg. po; assay type: functional
[14] = In vivo inhibition of Matrix metalloprotease enzyme by Sponge-wrapped cartilage assay, value is relative to activity of CGS-27023 (27+/-2) at 25 mg/kg. po. bid; assay type: functional
[15] = In vivo inhibition of Matrix metalloprotease enzyme by Sponge-wrapped cartilage assay, value is relative to activity of RS-130830 (39+/-2) at 10 mg/kg. po. bid; assay type: functional
[16] = In vivo inhibitory activity against Matrix metalloprotease enzyme by dialysis implant assay, value is relative to activity of CGS-27023 (73+/-3) at 25 mg/kg. po; assay type: functional
[17] = In vivo inhibition of Matrix metalloprotease enzyme by Sponge-wrapped cartilage assay, value is relative to activity of CGS-27023 (37+/-5) at 25 mg/kg. po. bid; assay type: functional
[18] = In vivo inhibitory activity against Matrix metalloprotease enzyme by dialysis implant assay, value is relative to activity of CGS-27023 (51+/-2) at 25 mg/kg. po; assay type: functional
[19] = In vivo inhibition of Matrix metalloprotease enzyme by Sponge-wrapped cartilage assay, value is relative to activity of CGS-27023 (39+/-3) at 25 mg/kg. po. bid; assay type: functional
[20] = In vivo inhibitory activity against Matrix metalloprotease enzyme by dialysis implant assay, value is relative to activity of CGS-27023 (65+/-4) at 25 mg/kg. po; assay type: functional
[21] = In vivo inhibition of Matrix metalloprotease enzyme by Sponge-wrapped cartilage assay, value is relative to activity of RS-130830 (43+/-3) at 25 mg/kg. po. bid; assay type: functional
[22] = In vivo inhibitory activity against Matrix metalloprotease enzyme by dialysis implant assay, value is relative to activity of CGS-27023 (74+/-2) at 25 mg/kg. po; assay type: functional
[23] = In vivo inhibitory activity against Matrix metalloprotease enzyme by dialysis implant assay, value is relative to activity of CGS-27023 (38+/-3) at 25 mg/kg. po; assay type: functional

Chain of Matrix metalloproteinase-9 (P14780 whole entry): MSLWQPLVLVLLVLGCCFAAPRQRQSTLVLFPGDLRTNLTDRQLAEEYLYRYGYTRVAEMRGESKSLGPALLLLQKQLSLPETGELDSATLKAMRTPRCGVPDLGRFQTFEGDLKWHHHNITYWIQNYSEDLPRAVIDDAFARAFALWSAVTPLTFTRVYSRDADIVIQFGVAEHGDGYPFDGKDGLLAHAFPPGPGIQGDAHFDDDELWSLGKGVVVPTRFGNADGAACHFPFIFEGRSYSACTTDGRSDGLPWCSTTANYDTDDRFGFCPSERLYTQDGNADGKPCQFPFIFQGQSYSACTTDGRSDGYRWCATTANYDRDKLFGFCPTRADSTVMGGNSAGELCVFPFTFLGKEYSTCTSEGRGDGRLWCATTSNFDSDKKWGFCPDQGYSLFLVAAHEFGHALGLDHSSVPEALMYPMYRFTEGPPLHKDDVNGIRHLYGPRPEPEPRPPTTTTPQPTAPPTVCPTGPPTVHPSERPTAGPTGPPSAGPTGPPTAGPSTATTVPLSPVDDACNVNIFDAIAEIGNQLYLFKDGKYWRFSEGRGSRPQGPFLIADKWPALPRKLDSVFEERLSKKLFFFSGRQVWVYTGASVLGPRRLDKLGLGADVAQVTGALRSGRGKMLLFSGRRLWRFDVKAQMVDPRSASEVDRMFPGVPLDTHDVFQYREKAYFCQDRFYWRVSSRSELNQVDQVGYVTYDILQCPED
T1 sequence (P78536 whole entry, the tested form may be a part): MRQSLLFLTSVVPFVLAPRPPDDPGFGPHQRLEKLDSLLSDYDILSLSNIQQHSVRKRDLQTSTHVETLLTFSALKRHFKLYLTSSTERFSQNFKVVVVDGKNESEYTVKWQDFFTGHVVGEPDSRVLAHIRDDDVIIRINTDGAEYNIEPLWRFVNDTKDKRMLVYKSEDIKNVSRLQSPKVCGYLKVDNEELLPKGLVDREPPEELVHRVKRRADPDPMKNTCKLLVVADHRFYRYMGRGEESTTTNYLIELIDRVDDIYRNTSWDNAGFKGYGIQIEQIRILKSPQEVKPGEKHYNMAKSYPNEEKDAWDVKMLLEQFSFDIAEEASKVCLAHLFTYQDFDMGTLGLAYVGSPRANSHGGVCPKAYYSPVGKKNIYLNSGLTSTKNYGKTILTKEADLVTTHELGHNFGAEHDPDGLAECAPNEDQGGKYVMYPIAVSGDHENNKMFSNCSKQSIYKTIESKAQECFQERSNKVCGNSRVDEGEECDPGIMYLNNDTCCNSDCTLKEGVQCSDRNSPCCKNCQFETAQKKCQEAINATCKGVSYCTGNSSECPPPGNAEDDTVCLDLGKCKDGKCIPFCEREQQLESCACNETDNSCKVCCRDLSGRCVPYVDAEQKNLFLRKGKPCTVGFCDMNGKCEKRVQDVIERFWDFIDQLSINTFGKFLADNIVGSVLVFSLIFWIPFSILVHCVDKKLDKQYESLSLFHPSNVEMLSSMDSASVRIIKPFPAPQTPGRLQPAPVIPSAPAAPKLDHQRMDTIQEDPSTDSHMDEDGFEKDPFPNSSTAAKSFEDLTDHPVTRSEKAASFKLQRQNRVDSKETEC

**Q.** For `COc1ccc(S(=O)(=O)C2(C(=O)NO)CCN(C(C)C)CC2)cc1`, which inhibition in vivo at 25 mg/kg [1] is on record?
**A.** Its inhibition in vivo at 25 mg/kg is 49%.

**Q.** What about the inhibition [2] of the same compound?
**A.** The inhibition was 18%.

**Q.** Which IC50 [3] does the source give for `O=C(NO)C1(S(=O)(=O)c2ccc(OCc3ccccc3)cc2)CCN(Cc2ccccc2)CC1` here?
**A.** The IC50 was 3 nM.

**Q.** And the inhibition in vivo at 25 mg/kg [4]?
**A.** Its inhibition in vivo at 25 mg/kg is 17%.

**Q.** And the IC50 [5]?
**A.** Its IC50 is 416 nM.

**Q.** What about the IC50 [6] of the same compound?
**A.** The IC50 was 40 nM.

**Q.** What about the inhibition [7] of the same compound?
**A.** Its inhibition is 48%.

**Q.** Which results are given for `COc1ccc(S(=O)(=O)C2(C(=O)NO)CCN(C)CC2)cc1`?
**A.** inhibition [2]: 20%; inhibition in vivo at 25 mg/kg [8]: 36%

**Q.** What does the source list for `COc1ccc(S(=O)(=O)C2(C(=O)NO)CCN(Cc3ccc(C)cc3)CC2)cc1`?
**A.** IC50 [3]: 17 nM; IC50 [9]: 2 nM; inhibition in vivo at 25 mg/kg [10]: 89%

**Q.** Which IC50 [3] does the source give for `CCCCOc1ccc(S(=O)(=O)C2(C(=O)NO)CCN(Cc3ccc(OC)cc3)CC2)cc1` here?
**A.** Its IC50 is 3 nM.

**Q.** What about the inhibition in vivo at 25 mg/kg [11] of the same compound?
**A.** Its inhibition in vivo at 25 mg/kg is 69%.

**Q.** What about the inhibition in vivo at 25 mg/kg [12] of the same compound?
**A.** The inhibition in vivo at 25 mg/kg was 17%.

**Q.** And the IC50 [9]?
**A.** Its IC50 is 1 nM.

**Q.** For `CCCCOc1ccc(S(=O)(=O)C2(C(=O)NO)CCN(CCCOc3ccccc3)CC2)cc1`, which IC50 [3] is on record?
**A.** The IC50 was 5 nM.

**Q.** And the inhibition in vivo at 25 mg/kg [13]?
**A.** The inhibition in vivo at 25 mg/kg was 67%.

**Q.** What about the inhibition in vivo at 25 mg/kg [14] of the same compound?
**A.** The inhibition in vivo at 25 mg/kg was 17%.

**Q.** What does the source list for `CCCCN1CCC(C(=O)NO)(S(=O)(=O)c2ccc(Oc3ccc(Cl)cc3)cc2)CC1`?
**A.** IC50 [3]: 1 nM; IC50 [9]: 1 nM; inhibition in vivo at 10 mg/kg [15]: 69%; IC50 [5]: 301 nM; inhibition in vivo at 25 mg/kg [16]: 93%; IC50 [6]: 1070 nM

**Q.** Which inhibition in vivo at 25 mg/kg [13] does the source give for `COc1ccc(CN2CCC(C(=O)NO)(S(=O)(=O)c3ccc(OC)cc3)CC2)cc1` here?
**A.** The inhibition in vivo at 25 mg/kg was 75%.

**Q.** What about the inhibition in vivo at 25 mg/kg [17] of the same compound?
**A.** The inhibition in vivo at 25 mg/kg was 45%.

**Q.** What about the IC50 [9] of the same compound?
**A.** The IC50 was 2 nM.

**Q.** For `CCCCOc1ccc(S(=O)(=O)C2(C(=O)NO)CCN(Cc3ccccc3)CC2)cc1`, which IC50 [3] is on record?
**A.** Its IC50 is 4 nM.

**Q.** What about the inhibition in vivo at 25 mg/kg [18] of the same compound?
**A.** The inhibition in vivo at 25 mg/kg was 80%.

**Q.** What about the IC50 [9] of the same compound?
**A.** The IC50 was 1 nM.

**Q.** And the inhibition in vivo at 25 mg/kg [19]?
**A.** Its inhibition in vivo at 25 mg/kg is 53%.

**Q.** With `CCCCOc1ccc(S(=O)(=O)C2(C(=O)NO)CCN(Cc3cccc(OCCN4CCOCC4)c3)CC2)cc1` as the compound, how does the inhibition in vivo at 25 mg/kg [20] read?
**A.** Its inhibition in vivo at 25 mg/kg is 27%.

**Q.** With `CCCCOc1ccc(S(=O)(=O)C2(C(=O)NO)CCN(CCCC)CC2)cc1` as the compound, how does the IC50 [9] read?
**A.** Its IC50 is 2 nM.

**Q.** And the inhibition in vivo at 25 mg/kg [21]?
**A.** Its inhibition in vivo at 25 mg/kg is 46%.

**Q.** And the inhibition in vivo at 25 mg/kg [22]?
**A.** The inhibition in vivo at 25 mg/kg was 86%.

**Q.** And the inhibition [7]?
**A.** Its inhibition is 50%.

**Q.** Which inhibition in vivo at 25 mg/kg [23] does the source give for `CCN1CCC(C(=O)NO)(S(=O)(=O)c2ccc(OC)cc2)CC1` here?
**A.** The inhibition in vivo at 25 mg/kg was 17%.

**Q.** What about the inhibition [2] of the same compound?
**A.** The inhibition was 25%.
